In ChEMBL document CHEMBL3232782, “1,2,3,4,8,9,10,11-octahydrobenzo[j]phenanthridine-7,12-diones as new leads against Mycobacterium tuberculosis” (J Med Chem, 2014):
Converted amounts (≈) assume the structure as drawn. The source made the active and inactive calls. No cut-off for these calls is given here.

How the values were obtained:
[1] = tested on: Mycobacterium tuberculosis; test: Antimycobacterial activity against Mycobacterium tuberculosis H37Rv expressing luciferase assessed as growth inhibition after 6 days by luminometry; type: functional; conditions: 144 h
In short: (§1)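 Strains carried pSMT1 luxAB reporter plasmid. DMSO stocks 10 mM, serially diluted in 7H9 + 10% FCS, triplicate wells. Filtered bacterial suspension at 50 000 RLU/mL. Luminescence read after 6 days using 1% n-decanal substrate. […] Growth temperatures: M.tb 37 °C; M. avium and M. bovis 39 °C.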

[2] = Cytotoxicity against mouse J774A1 cells assessed as cell viability after 24 hrs by Trypan blue exclusion assay; type: cell-based; conditions: J774.A1, 24 h
[3] = Selectivity index, ratio of IC50 for mouse J774A1 cells to MIC for Mycobacterium tuberculosis H37Rv expressing luciferase; type: toxicity, cell-based, J774.A1; conditions: read-out: Selectivity Index
In short: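 SI = IC50/MIC. IC50 came from a neutral red uptake assay on J774 A.1 cells after 24 h exposure in DMEM + 10% FCS, with OD 530 nm. […] Both were from triplicate cultures.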

[4] = tested on: Mycobacterium tuberculosis; test: Antimycobacterial activity against Mycobacterium tuberculosis Beijing 17919 expressing luciferase assessed as growth inhibition after 6 days by luminometry; type: functional; conditions: Beijing 17919, 144 h; in short: as §1
[5] = tested on: Mycobacterium avium subsp. paratuberculosis; test: Antimycobacterial activity against Mycobacterium avium subsp. paratuberculosis ATCC 19698 expressing luciferase assessed as growth inhibition after 6 days by luminometry; type: functional; conditions: ATCC 19698, 144 h; in short: as §1
[6] = Antimycobacterial activity against Mycobacterium avium subsp. avium ATCC 15769 expressing luciferase assessed as growth inhibition after 6 days by luminometry; type: functional; conditions: ATCC 15769, 144 h; in short: as §1
[7] = tested on: Mycobacterium tuberculosis; test: Antimycobacterial activity against Mycobacterium tuberculosis H37Rv expressing luciferase assessed as growth inhibition at 100 uM preincubated with liver S9 fraction for 15 mins followed by incubation with parasite and measured after 6 days by luminometry; type: functional, organism-based
In short: (§2)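 Compounds (100 μM) were preincubated with NADPH/G-6-P-conditioned liver S9 at 37 °C, 5% CO2 for 15 or 30 min. They were then serially diluted and tested against luminescent H37Rv in 7H9 + 10% FCS. Luminescence was read after 6 days with n-decanal.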

[8] = tested on: Mycobacterium tuberculosis; test: Antimycobacterial activity against Mycobacterium tuberculosis H37Rv expressing luciferase assessed as growth inhibition preincubated with liver S9 fraction for 30 mins followed by incubation with parasite and measured after 6 days by luminometry; type: functional; in short: as §2
[9] = Selectivity ratio of IC90 for Mycobacterium ulcerans 1615 to IC90 for Mycobacterium tuberculosis; type: functional
[10] = tested on: Mycobacterium tuberculosis; test: Antimycobacterial activity against Mycobacterium tuberculosis H37Rv expressing luciferase infected in mouse J774A1 cells assessed as inhibition of replication at 0.03 to 0.05 uM measured after 1 to 4 days by luminescence assay; type: functional, organism-based; conditions: J774.A1
In short: (§3)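 J774 A.1 cells (40 000/well) were infected with H37Rv lux at MOI 0.1 in DMEM with penicillin/fungizone and no gentamicin. Serial compound dilutions were added, with treatment starting 24 h post infection. Extracellular bacteria were removed by washes and 1 h 1% gentamicin. Cells were lysed with 1% Triton X-100 and luminescence read with n-decanal. Reduction in RLU versus untreated; INH 0.1 μM control.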

[11] = tested on: Mycobacterium tuberculosis; test: Antimycobacterial activity against Mycobacterium tuberculosis H37Rv expressing luciferase infected in mouse J774A1 cells assessed as inhibition of replication at 0.25 uM measured after 1 to 4 days by luminescence assay; type: functional; conditions: J774.A1; in short: as §3
[12] = tested on: Mycobacterium tuberculosis; test: Antimycobacterial activity against Mycobacterium tuberculosis H37Rv expressing luciferase infected in mouse J774A1 cells assessed as inhibition of replication at 0.50 uM measured after 1 to 4 days by luminescence assay; type: functional; conditions: J774.A1; in short: as §3
[13] = tested on: Mycobacterium tuberculosis; test: Antimycobacterial activity against Mycobacterium tuberculosis H37Rv expressing luciferase infected in mouse J774A1 cells assessed as inhibition of replication measured after 1 to 4 days by luminescence assay; type: functional, J774.A1; in short: as §3
[14] = Genotoxicity in mouse J774A1 cells assessed as DNA strand breaks at 0.25 to 50 uM after 24 hrs by Comet assay; type: toxicity, cell-based; conditions: j774.a1, 24 h
In short: (§4)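 J774 A.1 cells (100 000/well) were exposed to compound serial dilutions in DMEM + 10% FCS for 24 h at 37 °C, 5% CO2. Alkaline comet assay: cells embedded in low-melt agarose, lysed, electrophoresed 20 min at 300 mA, neutralized and stained with gel red. The % tail DNA of 200 nuclei was scored by fluorescence microscopy. Mann–Whitney U test.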

[15] = Selectivity index, ratio of IC50 for mouse J774A1 cells to MIC for Mycobacterium tuberculosis H37Rv expressing luciferase infected in mouse J774A1 cells; type: toxicity, cell-based, J774.A1; conditions: read-out: Selectivity Index
In short: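 SI = neutral red IC50 in J774 A.1 cells (24 h) divided by the intracellular MIC. The intracellular MIC came from luminescent H37Rv in infected J774 A.1 macrophages after 3 days of treatment starting 24 h post infection, with lysate luminescence measured using n-decanal.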

[16] = Genotoxicity in mouse J774A1 cells assessed as DNA strand breaks at 0.25 to 5 uM after 24 hrs by Comet assay; type: toxicity, cell-based; conditions: j774.a1, 24 h; in short: as §4

Compound: NNC(=O)c1ccncc1 [ISONIAZID]
- MIC99 [1]: 0.13 µM (≈ 0.0178 µg/mL)
- IC50 [2]: > 100 µM
- selectivity ratio [3]: > 769
- MIC [4]: 0.09 µM (≈ 0.0123 µg/mL)
- MIC [5]: 0.99 µM (≈ 0.136 µg/mL)
- MIC [6]: 0.76 µM (≈ 0.104 µg/mL)

Compound: CC(C)(C)C1CCc2ncc3c(c2C1)C(=O)c1ccccc1C3=O (stereo not given)
- MIC99 [1]: 9.64 µM (≈ 3.08 µg/mL)
- IC50 [2]: 11.5 µM
- selectivity ratio [3]: 1.19

Compound: CC(C)(C)C1CCc2ncc3c(c2C1)C(=O)C1=C(C3=O)C2CCC1CC2 (stereo not given)
- MIC99 [1]: 8.56 µM (≈ 2.99 µg/mL)
- IC50 [2]: 22.9 µM
- selectivity ratio [3]: 2.68

Compound: CC(C)(C)C1CCc2ncc3c(c2C1)C(=O)C1=C(C3=O)C2CCC1C2 (stereo not given)
- MIC99 [1]: 0.59 µM (≈ 0.198 µg/mL)
- IC50 [2]: 51.4 µM
- selectivity ratio [3]: 87
- growth inhibition (GI) [7]: Active
- MIC [8]: 1.05 µM (≈ 0.352 µg/mL)
- MIC [4]: 0.33 µM (≈ 0.111 µg/mL)
- MIC [5]: 0.69 µM (≈ 0.231 µg/mL)
- MIC [6]: 0.8 µM (≈ 0.268 µg/mL)
- Selectivity ratio [9]: 6
- growth inhibition (GI) [10]: inactive
- inhibition at 0.25 µM [11]: 43.8%
- inhibition at 0.5 µM [12]: 52.6%
- MIC [13]: 2.48 µM (≈ 0.832 µg/mL)
- Activity [14]: Non-toxic
- selectivity ratio [15]: 20.7

Compound: CC1CCc2c(ncc3c2C(=O)c2ccccc2C3=O)C1 (stereo not given)
- MIC99 [1]: 5.3 µM (≈ 1.47 µg/mL)
- IC50 [2]: 8.13 µM
- selectivity ratio [3]: 1.53

Compound: Cc1ccc2c3c(cnc2c1)C(=O)c1ccccc1C3=O
- MIC [1]: 0.64 µM (≈ 0.175 µg/mL)
- IC50 [2]: 3.21 µM
- selectivity ratio [3]: 15

Compound: CCOC(=O)C1CCc2ncc3c(c2C1)C(=O)C1=C(C3=O)C2CCC1C2 (stereo not given)
- MIC99 [1]: 0.22 µM (≈ 0.0773 µg/mL)
- IC50 [2]: 8.49 µM
- selectivity ratio [3]: 38.6
- growth inhibition (GI) [7]: Active
- MIC [8]: 0.66 µM (≈ 0.232 µg/mL)
- MIC [4]: 0.14 µM (≈ 0.0492 µg/mL)
- MIC [5]: 0.44 µM (≈ 0.155 µg/mL)
- MIC [6]: 1.22 µM (≈ 0.429 µg/mL)
- Selectivity ratio [9]: 50
- growth inhibition (GI) [10]: inactive
- inhibition at 0.25 µM [11]: 63.9%
- inhibition at 0.5 µM [12]: 86.7%
- MIC [13]: 2.38 µM (≈ 0.836 µg/mL)
- Activity [16]: Non-toxic
- selectivity ratio [15]: 10.8

Compound: CCOC(=O)C1CCc2ncc3c(c2C1)C(=O)C1=C(C3=O)C2CCC1CC2 (stereo not given)
- MIC99 [1]: 0.26 µM (≈ 0.095 µg/mL)
- IC50 [2]: 49.8 µM
- selectivity ratio [3]: 191
- growth inhibition (GI) [7]: Active
- MIC [8]: 0.65 µM (≈ 0.238 µg/mL)
- MIC [4]: 0.16 µM (≈ 0.0585 µg/mL)
- MIC [5]: 0.21 µM (≈ 0.0767 µg/mL)
- MIC [6]: 0.37 µM (≈ 0.135 µg/mL)
- Selectivity ratio [9]: 10
- growth inhibition (GI) [10]: inactive
- inhibition at 0.25 µM [11]: 55.8%
- inhibition at 0.5 µM [12]: 94.3%
- MIC [13]: 2.41 µM (≈ 0.881 µg/mL)
- Activity [14]: Non-toxic
- selectivity ratio [15]: 79.3

Compound: Cc1nc2c(c3c1C(=O)c1ccccc1C3=O)CCCC2C (stereo not given)
- MIC99 [1]: 17.7 µM (≈ 5.15 µg/mL)
- IC50 [2]: 30.8 µM
- selectivity ratio [3]: 1.74

Compound: CC1CCCc2c1ncc1c2C(=O)c2ccccc2C1=O (stereo not given)
- MIC99 [1]: 14.4 µM (≈ 4 µg/mL)
- IC50 [2]: 14.9 µM
- selectivity ratio [3]: 1.03

Compound: CC1CCc2ncc3c(c2C1)C(=O)c1ccccc1C3=O (stereo not given)
- MIC99 [1]: 9.61 µM (≈ 2.67 µg/mL)
- IC50 [2]: 1.31 µM
- selectivity ratio [3]: 0.14

Compound: CO[C@H]1/C=C/O[C@@]2(C)Oc3c(C)c(O)c4c(O)c(c(/C=N/N5CCN(C)CC5)c(O)c4c3C2=O)NC(=O)/C(C)=C\C=C\[C@H](C)[C@H](O)[C@@H](C)[C@@H](O)[C@@H](C)[C@H](OC(C)=O)[C@@H]1C [RIFAMPIN]
- MIC99 [1]: 0.19 µM (≈ 0.156 µg/mL)
- IC50 [2]: > 100 µM
- selectivity ratio [3]: > 526

Compound: Cc1nc2c(c3c1C(=O)c1ccccc1C3=O)CCCC2
- MIC99 [1]: 17.8 µM (≈ 4.93 µg/mL)
- IC50 [2]: 10.9 µM
- selectivity ratio [3]: 0.61

Compound: O=C1c2ccccc2C(=O)c2c1cnc1c2CCCC1
- MIC99 [1]: 9.88 µM (≈ 2.6 µg/mL)
- IC50 [2]: 7.34 µM
- selectivity ratio [3]: 0.74

Compound: CC(C)(C)C1CCc2ncc3c(c2C1)C(=O)C1=C(C3=O)C2CCC1O2 (stereo not given)
- MIC99 [1]: 7.21 µM (≈ 2.43 µg/mL)
- IC50 [2]: 53.2 µM
- selectivity ratio [3]: 7.38

Compound: CC(C)(C)OC(=O)N1CCc2ncc3c(c2C1)C(=O)C1=C(C3=O)C2CCC1C2 (stereo not given)
- MIC99 [1]: 12.9 µM (≈ 4.9 µg/mL)
- IC50 [2]: 7.33 µM
- selectivity ratio [3]: 0.57

Compound: Cc1nc2c(c3c1C(=O)c1ccccc1C3=O)CCC(C)C2 (stereo not given)
- MIC99 [1]: 9.85 µM (≈ 2.87 µg/mL)
- IC50 [2]: 25.7 µM
- selectivity ratio [3]: 2.61
